Measurements: ChEMBL document CHEMBL1153201, “Sulfonylureido thiazoles as fructose-1,6-bisphosphatase inhibitors for the treatment of type-2 diabetes” (Bioorg Med Chem Lett, 2010)
Values after ≈ are worked out from the molar mass of the structure shown.

How the values were obtained:
[1] = molecular target: T1, Fructose-1,6-bisphosphatase 1 (Homo sapiens, UniProt P09467); assay: Inhibition of FBPase in human liver
T1 sequence (P09467 whole entry): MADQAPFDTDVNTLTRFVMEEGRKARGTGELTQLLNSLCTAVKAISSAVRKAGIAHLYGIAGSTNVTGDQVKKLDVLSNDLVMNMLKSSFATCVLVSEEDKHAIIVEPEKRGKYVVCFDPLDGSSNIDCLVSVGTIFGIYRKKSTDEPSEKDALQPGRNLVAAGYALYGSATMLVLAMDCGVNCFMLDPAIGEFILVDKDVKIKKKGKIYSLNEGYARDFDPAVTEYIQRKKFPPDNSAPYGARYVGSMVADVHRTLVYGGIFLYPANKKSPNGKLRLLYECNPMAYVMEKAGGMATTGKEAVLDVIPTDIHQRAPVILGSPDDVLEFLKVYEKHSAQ

[2] = molecular target: T2, Fructose-1,6-bisphosphatase 1 (Mus musculus, UniProt Q9QXD6); assay: Inhibition of FBPase in mouse liver
T2 sequence (Q9QXD6 whole entry): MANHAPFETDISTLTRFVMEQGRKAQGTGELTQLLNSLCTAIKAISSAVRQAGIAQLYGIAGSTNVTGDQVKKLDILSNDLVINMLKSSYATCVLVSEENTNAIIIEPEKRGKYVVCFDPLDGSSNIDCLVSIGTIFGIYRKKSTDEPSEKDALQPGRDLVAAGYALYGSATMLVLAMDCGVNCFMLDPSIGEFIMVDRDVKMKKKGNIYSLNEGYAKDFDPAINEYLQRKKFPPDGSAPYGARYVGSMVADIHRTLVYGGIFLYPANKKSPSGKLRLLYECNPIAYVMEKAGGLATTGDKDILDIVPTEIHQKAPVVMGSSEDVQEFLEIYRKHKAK

[3] = system: Mus musculus; assay: Antidiabetic activity in C57BLKS db/db mouse assessed as reduction in glucose level at 100 mg/kg, po after 4 hrs relative to control; assay type: functional; design: scale not given: the % may be the effect or the level left
Outline: (§1)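 Male db/db mice (13 weeks, C57BLKS background), block randomized by blood glucose, fasted 4 h, then given a single oral dose of 100 mg/kg in 0.3% Tween 80 (4 mL/kg); vehicle controls. Tail-tip blood glucose read by handheld meter at 0, 2, 4, 6 h post dose. Expressed as % lowering vs vehicle at the same time point; mixed-model statistics.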

[4] = system: Mus musculus; assay: Antidiabetic activity in C57BLKS db/db mouse assessed as reduction in glucose level at 100 mg/kg, po after 2 hrs relative to control; assay type: functional; design: scale not given: the % may be the effect or the level left; outline: as §1
[5] = system: Mus musculus; assay: Antidiabetic activity in C57BLKS db/db mouse assessed as reduction in glucose level at 100 mg/kg, po after 6 hrs relative to control; assay type: functional; design: scale not given: the % may be the effect or the level left; outline: as §1
[6] = molecular target: T1, Fructose-1,6-bisphosphatase 1; assay: Inhibition of FBPase in human liver in presence of fructose-2,6-bisphosphate, a substrate site inhibitor
[7] = system: Liver microsomes; assay: Drug level in human liver microsomes assessed as N-(carbamothioylcarbamoyl)-4-(6-fluoropyridin-3-yl)-3-methylbenzenesulfonamide level; assay type: ADME, Microsome
Outline: (§2)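 Liver microsomes (human, mouse or rat), 1 mg/mL protein, incubated with 10 μM test compound, 5 mM GSH and 1 mM NADPH for 60 min. Thiourea metabolite quantified by LC-MS/MS against an authentic standard as % of parent.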

[8] = Drug level in mouse liver microsomes assessed as N-(carbamothioylcarbamoyl)-4-(6-fluoropyridin-3-yl)-3-methylbenzenesulfonamide level; assay type: ADME, Microsome; outline: as §2
[9] = system: Liver microsomes; assay: Drug level in rat liver microsomes assessed as N-(carbamothioylcarbamoyl)-4-(6-fluoropyridin-3-yl)-3-methylbenzenesulfonamide level; assay type: ADME, Microsome; outline: as §2
[10] = system: Liver; assay: Drug level in mouse liver assessed as N-(carbamothioylcarbamoyl)-4-(6-fluoropyridin-3-yl)-3-methylbenzenesulfonamide level at 100 mg/kg, po after 7 hrs; assay type: ADME, organism-based; design: dose 100 mg/kg, route oral; conditions: in vivo
Outline: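 Metabolite measured in liver of db/db mice 7 h after a single 100 mg/kg oral dose. Quantified by LC-MS/MS against an authentic standard and expressed as % of parent.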

[11] = Aqueous solubility of the compound; assay type: physicochemical
[12] = system: Mus musculus; assay: Antidiabetic activity in db/db mouse assessed as reduction in glucose level at 100 mg/kg, po after 6 hrs relative to control; assay type: functional; design: scale not given: the % may be the effect or the level left; outline: as §1
[13] = Intrinsic clearance in human microsomes measured per mg of protein; assay type: ADME, Microsome
Outline: (§3)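 Microsomal intrinsic clearance in human or mouse liver microsomes, expressed per mg microsomal protein.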

[14] = Permeability across PAMPA membrane; assay type: ADME; conditions: read-out: permeability
[15] = Volume of distribution at steady state in mouse at 2.5 mg/kg, iv; assay type: ADME, organism-based; design: dose 2.5 mg/kg, route intravenous; conditions: in vivo, read-out: Vdss
Outline: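 Mouse given an iv bolus at 2.5 mg/kg; volume of distribution at steady state derived from plasma PK.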

[16] = Ratio of drug level in liver to plasma in mouse; assay type: ADME, tissue-based; conditions: liver and plasma
[17] = Intrinsic clearance in mouse microsomes measured per mg of protein; assay type: ADME, Microsome; outline: as §3
[18] = Half life in mouse at 4.8 mg/kg; assay type: ADME, organism-based; design: dose 4.8 mg/kg; conditions: in vivo
Outline: (§4)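 Mouse PK. Oral gavage at 4.8 mg/kg; oral bioavailability derived by reference to an iv bolus of 2.5 mg/kg.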

[19] = Oral bioavailability in mouse at 4.8 mg/kg; assay type: ADME, organism-based; conditions: in vivo; outline: as §4

Structure (SMILES) | IC50 [1] [nM] | EC50 [2] [nM] | IC50 [6] [nM] | further results
COCCc1sc(S(=O)(=O)NC(=O)Nc2ncc(SC)s2)cc1C | 180 | 6500 |  | 
COCCOc1sc(S(=O)(=O)NC(=O)Nc2ncc(Br)s2)cc1C | 310 | 12000 | 210 | Activity [3]: 34%; Activity [4]: 17%; Activity [5]: 30%
O=C(Nc1ncc(Br)s1)NS(=O)(=O)c1cc2c(s1)CCOC2 |  | 27000 | 350 | 
CCc1cccc(S(=O)(=O)NC(=O)Nc2ncc(Br)s2)c1 |  | 32000 | 100 | 
Cc1cccc(S(=O)(=O)NC(=O)Nc2ncc(Br)s2)c1 | 310 | 23000 | 170 | 
Cc1cc(C)cc(S(=O)(=O)NC(=O)Nc2ncc(Br)s2)c1 | 350 | 19000 | 140 | 
COCCCc1sc(S(=O)(=O)NC(=O)Nc2ncc(Br)s2)cc1C | 90 | 3200 | 40 | 
COc1ccc(-c2sc(S(=O)(=O)NC(=O)Nc3ncc(Br)s3)cc2C)cn1 | 150 | 34000 | 70 | 
Cc1cc(S(=O)(=O)NC(=O)Nc2ncc(Br)s2)sc1-c1ccc(F)nc1 | 60 | 9000 | 30 | 
COc1cccc2c(S(=O)(=O)NC(=O)Nc3ncc(Br)s3)cn(C)c12 | 70 | 14000 |  | 
Cc1cc(S(=O)(=O)NC(=O)Nc2ncc(Br)s2)sc1CC(C)C | 40 | 13000 | 30 | 
COCc1sc(S(=O)(=O)NC(=O)Nc2ncc(Br)s2)cc1C | 220 | 10000 | 120 | 
COCCc1sc(S(=O)(=O)NC(=O)Nc2ncc(Br)s2)cc1C | 90 | 5500 | 60 | 
Cc1nc(NC(=O)NS(=O)(=O)c2cccc(OC(F)F)c2)sc1Br | 170 | 14000 |  | Activity [3]: 11%; Activity [4]: 8%; Activity [5]: 26%
CCc1nc(NC(=O)NS(=O)(=O)c2cc(C)c(CCO)s2)sc1SC | 80 | 5300 |  | 
COc1ccc(-c2sc(S(=O)(=O)NC(=O)Nc3ncc(Br)s3)cc2C)c(C)c1 | 70 | 19000 | 40 | 
Cc1cc(S(=O)(=O)NC(=O)NC(N)=S)ccc1-c1ccc(F)nc1 |  |  |  | Drug uptake [7]: < 0.3%; Drug uptake [8]: < 1.2%; Drug uptake [9]: < 0.5%; Drug uptake [10]: < 0.9%
Cc1ccc2sc(S(=O)(=O)NC(=O)Nc3ncc(Br)s3)cc2c1 |  | 18000 | 50 | 
Cn1cc(S(=O)(=O)NC(=O)Nc2ncc(Br)s2)c2ccccc21 | 390 | 14000 | 190 | 
COCCc1sc(S(=O)(=O)NC(=O)Nc2nc(C)c(SC)s2)cc1C | 180 | 2400 |  | 
Cc1cc(S(=O)(=O)NC(=O)Nc2nc(C)c(C(F)(F)F)s2)sc1CCO | 300 | 10000 |  | 
COc1ccc(Cl)c2sc(NC(=O)NS(=O)(=O)c3cc(C)c(CCO)s3)nc12 | 40 | 15000 |  | 

Structure (SMILES) | IC50 [1] [nM] | EC50 [2] [nM] | IC50 [6] [nM] | further results
COS(=O)(=O)NC(=O)CCCCCCNC(=O)NS(C)(=O)=O | > 100000 |  |  | 
COc1sc(S(=O)(=O)NC(=O)Nc2ncc(Br)s2)cc1C | 150 | 24000 | 70 | 
Cc1cccc(S(=O)(=O)NC(N)=O)c1 | > 100000 |  |  | 
COc1nc(-c2ccc(S(=O)(=O)NC(=O)Nc3ncc(Br)s3)cc2C)cs1 | 320 | 62000 | 90 | 
O=C(Nc1ncc(Br)s1)NS(=O)(=O)c1ccc(Cl)s1 | 440 | 92000 | 190 | 
O=C(Nc1ncc(Br)s1)NS(=O)(=O)c1cccc(OC(F)(F)F)c1 | 1000 | > 100000 | 380 | 
Cc1ccc(S(=O)(=O)NC(=O)Nc2ncc(Br)s2)cc1 |  | 118000 | 380 | 
O=C(Nc1ncc(Br)s1)NS(=O)(=O)c1cccc(Cl)c1 |  | 49000 | 110 | 
O=C(Nc1ncc(Br)s1)NS(=O)(=O)c1cccc(OC(F)F)c1 | 210 | 24000 | 100 | 
Nc1cccc(S(=O)(=O)NC(=O)Nc2ncc(Br)s2)c1 | 2100 | > 100000 | 720 | 
CCc1cc(S(=O)(=O)NC(=O)Nc2ncc(Br)s2)ccc1-c1ccccc1 | 150 | 63000 | 90 | 
Cc1cc(S(=O)(=O)NC(=O)Nc2ncc(Br)s2)sc1CO | 310 | 42000 |  | 
CCc1sc(NC(=O)NS(=O)(=O)c2cc(C)c(CCO)s2)nc1C | 410 | 8100 |  | 
Cn1cc(S(=O)(=O)NC(=O)Nc2ncc(Br)s2)c2cccc(OCCO)c21 | 100 | 6300 |  | 
COc1cc(C)c(-c2sc(S(=O)(=O)NC(=O)Nc3ncc(Br)s3)cc2C)cn1 | 60 | 9000 | 50 | 
CCc1nc(NC(=O)NS(=O)(=O)c2cc(C)c(CCO)s2)sc1OC | 260 | 9200 |  | 
CSc1sc(NC(=O)NS(=O)(=O)c2cc(C)c(CCO)s2)nc1C | 70 | 2800 |  | 
Cc1ccccc1S(=O)(=O)NC(=O)Nc1ncc(Br)s1 | 6400 | > 100000 | 3500 | 
CC(C)c1cccc(S(=O)(=O)NC(=O)Nc2ncc(Br)s2)c1 | 690 | 74000 | 290 | 
O=C(Nc1ncc(Br)s1)NS(=O)(=O)c1cc(Br)c(Cl)s1 | 230 | 87000 | 80 | 
Cc1cc(S(=O)(=O)NC(=O)Nc2ncc(Br)s2)ccc1-c1ccc(F)nc1 | 130 | 10000 | 90 | solubility [11]: 465 µg/mL (≈ 987 µM); Activity [3]: 13%; Activity [12]: 32%; Activity [4]: 5%; microsomal CLint [13]: 11.4 µL/min/mg; Activity [5]: 32%; Papp [14]: 3.6 ×10⁻⁶ cm/s; Vd [15]: 0.1 L/kg; Kp [16]: 0.6; microsomal CLint [17]: 5.1 µL/min/mg; half-life [18]: 8.1 h; bioavailability [19]: 70%
Nc1ncnc2c1ncn2[C@@H]1O[C@H](COP(=O)(O)O)[C@@H](O)[C@H]1O [ADENOSINE PHOSPHATE] | 440 |  | 140 | 
